Measured values taken from ChEMBL document CHEMBL3997800, “Discovery of Multitarget Agents Active as Broad-Spectrum Antivirals and Correctors of Cystic Fibrosis Transmembrane Conductance Regulator for Associated Pulmonary Diseases” (J Med Chem, 2017).
Active and inactive are the calls of the source. The rule behind the calls is not given here.

Tests used:
[1] = system: Enterovirus A71; assay: Antiviral activity against Enterovirus 71 TW/2429/04 clinical isolates incubated for 2 to 3 days; assay type: functional; settings: Enterovirus A
[2] = system: Coxsackievirus B3; assay: Antiviral activity against Coxsackievirus B3 after 2 to 3 days by cell based MTS assay; assay type: functional; settings: Enterovirus B
[3] = system: Cystic fibrosis transmembrane conductance regulator (Homo sapiens), P13569 [F508del]; assay: Potentiator activity at CFTR F508 deletion mutant (unknown origin) expressed in HEK293 cells assessed as increase in aninon permeability at 10 uM […] by YFP probe based imaging method; assay type: cell-based
[4] = system: Enterovirus A71; assay: Antiviral activity against Enterovirus 71 TW/96016/08 clinical isolates incubated for 2 to 3 days; assay type: functional; settings: Enterovirus A
[5] = Cytotoxicity against human RD cells after 2 to 3 days by MTS method; assay type: cell-based
Procedure, shortened: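 Uninfected RD cells, 20 000/well in 2% FCS medium, run in parallel with the antiviral assay. Three 8-step 1:5 dilution series from 100 μM, 2-3 days. Read-out by 5% MTS, 1.5 h at 37 °C, absorbance 498 nm, as % of untreated controls. CC50 is the 50% metabolic activity point, median of 3 curves.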

[6] = system: Enterovirus A71; assay: Antiviral activity against Enterovirus 71 11316 clinical isolates incubated for 2 to 3 days; assay type: functional; settings: Enterovirus A
[7] = target: Glycogen synthase kinase-3 beta (Homo sapiens) (UniProt P49841); assay: Inhibition of full-length recombinant human N-terminal GST-tagged GSK3beta expressed in baculovirus infected sf9 cells assessed as residual activity at 100 uM using YRRAAVPPSPSLSRHSSPHQ(pS)EDEEE as substrate by ADP-Glo bioluminescence assay relative to control relative to control
Procedure, shortened: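 Kinase run per the manufacturer's instructions with 10–50 ng enzyme in 10 μL at 30 °C for 10 min. NP-40 or BSA was added for some kinases. Compound was tested at 100 μM, with activity given as % residual. Values are the mean of two independent replicates.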

[8] = Selectivity index, ratio of CC50 for human RD cells assessed as change in cell morphology to EC50 for Enterovirus 71; assay type: toxicity; settings: read-out: Ratio CC50/EC50
Procedure, shortened: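 SI is CC50/EC50. CC50 is from microscopically detected morphology change in uninfected RD cells and EC50 from the EV71 CPE-reduction assay in RD cells.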

[9] = target: Tyrosine-protein kinase ABL1 (Homo sapiens) (UniProt P00519); assay: Inhibition of full length ABL (unknown origin) assessed as residual activity at 100 uM by ADP-Glo bioluminescence assay relative to control relative to control
Procedure, shortened: (§1)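 Kinase reactions followed manufacturer's instructions with 10-50 ng enzyme, in 10 µL for 10 min at 30 °C; NP-40 or BSA added for some kinases. Compound at 100 µM. Residual activity is the mean of two independent replicates.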

[10] = target: Focal adhesion kinase 1 (Homo sapiens) (UniProt Q05397); assay: Inhibition of […] recombinant human FAK (393 to 698 residues) expressed in baculovirus infected sf9 cells assessed as residual activity at 100 uM using poly(Glu,Tyr)4:1 as substrate by ADP-Glo bioluminescence assay relative to control relative to control; procedure, shortened: as §1
Chain of Focal adhesion kinase 1 (Homo sapiens) (Q05397 2-1052 limits assumed): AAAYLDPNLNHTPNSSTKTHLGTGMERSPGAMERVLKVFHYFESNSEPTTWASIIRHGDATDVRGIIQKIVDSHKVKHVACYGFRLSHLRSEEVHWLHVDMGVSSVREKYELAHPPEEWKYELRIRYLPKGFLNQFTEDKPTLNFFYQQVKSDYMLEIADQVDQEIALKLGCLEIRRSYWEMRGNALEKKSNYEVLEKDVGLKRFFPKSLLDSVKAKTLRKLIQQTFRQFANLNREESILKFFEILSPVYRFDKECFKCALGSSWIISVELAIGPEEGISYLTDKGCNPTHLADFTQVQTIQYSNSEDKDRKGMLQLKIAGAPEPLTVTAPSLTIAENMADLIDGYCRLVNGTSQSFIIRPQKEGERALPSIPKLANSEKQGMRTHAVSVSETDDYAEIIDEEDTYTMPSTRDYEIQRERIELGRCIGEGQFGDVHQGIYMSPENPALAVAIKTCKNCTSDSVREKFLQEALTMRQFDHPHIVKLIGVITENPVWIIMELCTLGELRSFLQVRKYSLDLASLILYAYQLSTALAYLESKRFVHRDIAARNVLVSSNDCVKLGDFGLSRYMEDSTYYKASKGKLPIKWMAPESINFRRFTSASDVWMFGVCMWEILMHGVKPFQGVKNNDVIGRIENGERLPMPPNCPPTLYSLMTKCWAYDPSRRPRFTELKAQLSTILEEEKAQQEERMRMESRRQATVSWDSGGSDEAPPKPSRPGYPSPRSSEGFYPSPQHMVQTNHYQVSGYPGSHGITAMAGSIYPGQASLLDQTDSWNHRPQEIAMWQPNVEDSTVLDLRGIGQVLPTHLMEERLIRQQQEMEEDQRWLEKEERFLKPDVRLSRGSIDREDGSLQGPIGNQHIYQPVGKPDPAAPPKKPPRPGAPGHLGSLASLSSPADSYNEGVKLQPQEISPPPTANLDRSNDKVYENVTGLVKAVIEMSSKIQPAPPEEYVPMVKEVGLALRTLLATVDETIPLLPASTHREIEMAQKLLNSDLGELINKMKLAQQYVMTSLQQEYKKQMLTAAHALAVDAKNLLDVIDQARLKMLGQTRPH

Chain of Glycogen synthase kinase-3 beta (Homo sapiens) (P49841 whole entry, looked up): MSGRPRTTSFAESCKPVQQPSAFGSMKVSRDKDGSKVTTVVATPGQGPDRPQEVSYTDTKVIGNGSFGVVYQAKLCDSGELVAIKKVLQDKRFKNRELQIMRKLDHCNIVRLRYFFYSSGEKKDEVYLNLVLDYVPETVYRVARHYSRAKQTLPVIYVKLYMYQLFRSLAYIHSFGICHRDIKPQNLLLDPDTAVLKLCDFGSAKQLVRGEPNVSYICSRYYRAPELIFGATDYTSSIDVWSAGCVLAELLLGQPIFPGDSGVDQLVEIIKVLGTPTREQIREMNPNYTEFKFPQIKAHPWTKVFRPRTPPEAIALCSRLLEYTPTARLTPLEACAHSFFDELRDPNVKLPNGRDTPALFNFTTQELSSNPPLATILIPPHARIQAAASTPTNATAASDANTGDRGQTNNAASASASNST
Chain of Cystic fibrosis transmembrane conductance regulator (Homo sapiens), P13569 [F508del] (P13569 as listed by the source): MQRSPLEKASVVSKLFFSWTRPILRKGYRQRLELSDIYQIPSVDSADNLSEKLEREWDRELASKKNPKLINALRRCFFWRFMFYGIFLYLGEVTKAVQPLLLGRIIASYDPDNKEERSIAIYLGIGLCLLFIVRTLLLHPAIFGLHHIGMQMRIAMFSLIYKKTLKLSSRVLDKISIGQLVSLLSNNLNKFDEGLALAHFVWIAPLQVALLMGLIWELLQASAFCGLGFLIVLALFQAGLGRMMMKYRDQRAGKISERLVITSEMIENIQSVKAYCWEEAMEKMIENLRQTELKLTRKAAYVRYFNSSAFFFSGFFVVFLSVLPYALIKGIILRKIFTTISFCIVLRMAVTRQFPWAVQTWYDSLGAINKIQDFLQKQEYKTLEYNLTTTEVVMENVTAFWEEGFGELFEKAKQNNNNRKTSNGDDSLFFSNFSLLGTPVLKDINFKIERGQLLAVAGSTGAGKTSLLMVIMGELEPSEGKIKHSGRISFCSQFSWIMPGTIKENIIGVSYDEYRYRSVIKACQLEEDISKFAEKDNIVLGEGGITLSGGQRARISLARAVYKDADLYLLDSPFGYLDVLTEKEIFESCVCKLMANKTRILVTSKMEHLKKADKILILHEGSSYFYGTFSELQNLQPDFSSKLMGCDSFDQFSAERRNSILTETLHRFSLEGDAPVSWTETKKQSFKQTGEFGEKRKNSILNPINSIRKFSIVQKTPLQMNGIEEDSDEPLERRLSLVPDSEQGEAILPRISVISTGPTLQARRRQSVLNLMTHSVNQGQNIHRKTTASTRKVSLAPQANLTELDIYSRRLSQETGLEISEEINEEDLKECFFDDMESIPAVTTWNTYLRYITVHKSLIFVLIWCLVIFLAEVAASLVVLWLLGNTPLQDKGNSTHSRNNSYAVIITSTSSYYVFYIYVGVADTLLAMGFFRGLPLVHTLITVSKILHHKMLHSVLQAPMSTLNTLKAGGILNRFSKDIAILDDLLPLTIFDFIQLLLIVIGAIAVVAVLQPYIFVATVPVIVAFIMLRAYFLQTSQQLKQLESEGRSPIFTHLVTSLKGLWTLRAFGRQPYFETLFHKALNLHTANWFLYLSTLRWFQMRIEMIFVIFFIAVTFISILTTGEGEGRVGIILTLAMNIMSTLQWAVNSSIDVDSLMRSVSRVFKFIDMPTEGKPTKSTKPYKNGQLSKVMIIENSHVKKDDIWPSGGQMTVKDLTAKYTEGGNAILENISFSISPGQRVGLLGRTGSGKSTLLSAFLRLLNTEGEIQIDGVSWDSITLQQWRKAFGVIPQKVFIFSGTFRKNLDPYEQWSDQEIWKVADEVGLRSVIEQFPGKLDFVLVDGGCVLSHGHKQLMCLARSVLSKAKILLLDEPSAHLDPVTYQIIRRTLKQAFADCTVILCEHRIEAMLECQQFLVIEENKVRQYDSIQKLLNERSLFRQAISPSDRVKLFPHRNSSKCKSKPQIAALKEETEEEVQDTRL
Chain of Tyrosine-protein kinase ABL1 (Homo sapiens) (P00519 whole entry): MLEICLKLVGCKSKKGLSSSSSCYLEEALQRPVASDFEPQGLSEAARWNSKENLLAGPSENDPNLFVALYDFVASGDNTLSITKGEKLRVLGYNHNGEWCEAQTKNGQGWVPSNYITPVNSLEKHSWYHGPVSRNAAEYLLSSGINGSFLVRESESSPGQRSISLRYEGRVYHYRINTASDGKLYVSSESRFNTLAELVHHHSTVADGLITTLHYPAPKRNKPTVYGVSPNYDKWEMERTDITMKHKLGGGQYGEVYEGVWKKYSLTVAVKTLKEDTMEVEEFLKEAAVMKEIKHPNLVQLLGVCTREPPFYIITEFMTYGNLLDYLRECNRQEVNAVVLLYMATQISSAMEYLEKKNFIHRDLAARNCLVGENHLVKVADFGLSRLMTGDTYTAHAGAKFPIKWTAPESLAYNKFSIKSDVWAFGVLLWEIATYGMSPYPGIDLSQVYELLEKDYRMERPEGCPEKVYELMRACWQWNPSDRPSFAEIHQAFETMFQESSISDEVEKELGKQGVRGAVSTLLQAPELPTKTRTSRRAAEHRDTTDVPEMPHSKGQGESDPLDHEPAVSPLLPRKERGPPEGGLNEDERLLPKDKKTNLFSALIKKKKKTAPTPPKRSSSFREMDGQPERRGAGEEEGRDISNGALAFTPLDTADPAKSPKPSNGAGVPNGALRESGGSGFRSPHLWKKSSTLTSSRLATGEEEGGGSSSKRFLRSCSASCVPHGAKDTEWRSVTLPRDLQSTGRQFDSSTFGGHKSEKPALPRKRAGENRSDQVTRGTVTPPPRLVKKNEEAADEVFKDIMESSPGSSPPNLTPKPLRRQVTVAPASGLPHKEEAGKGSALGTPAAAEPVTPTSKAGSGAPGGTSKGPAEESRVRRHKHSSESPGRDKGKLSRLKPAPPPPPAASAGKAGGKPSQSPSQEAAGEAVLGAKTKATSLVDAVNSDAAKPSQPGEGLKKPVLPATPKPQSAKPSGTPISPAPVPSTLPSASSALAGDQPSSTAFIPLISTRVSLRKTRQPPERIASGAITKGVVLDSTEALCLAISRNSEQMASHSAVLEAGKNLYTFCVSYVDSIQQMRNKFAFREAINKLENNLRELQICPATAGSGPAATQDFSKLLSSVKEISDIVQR

Question: Which EC50 [1] does the source give for `CC(=O)c1cccc(Nc2nc(-c3sc(NC(=O)OC(C)(C)C)nc3C)cs2)c1` here?
Answer: Its EC50 is 1170 nM.

Question: And the EC50 [2]?
Answer: The EC50 was 2740 nM.

Question: What about the Activity [3] of the same compound?
Answer: The Activity was “inactive”.

Question: And the EC50 [4]?
Answer: Its EC50 is 21000 nM.

Question: And the CC50 [5]?
Answer: The CC50 was 42300 nM.

Question: What about the EC50 [6] of the same compound?
Answer: The EC50 was under 1390 nM.

Question: What about the Activity [7] of the same compound?
Answer: The Activity was 79%.

Question: What about the selectivity ratio [8] of the same compound?
Answer: Its selectivity ratio is 71.1.

Question: What about the Activity [9] of the same compound?
Answer: The Activity was 53%.

Question: What about the Activity [10] of the same compound?
Answer: The Activity was 82%.
